# HSF1 activator: increases HSF-1 driven luciferase reporter signal | NIH3T3-HGL HSF-1 luciferase reporter, MG132, 8 h; 100% = twice DMSO control signal | activation, % at 9 µM | hit rate 1.7% among 300,000;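 active means mean replicate activation of at least 50% with a set share of replicates each reaching 50%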;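 further: 0% = median of the neutral control wells and 100% = twice that signal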
# PfHsp90 yeast 2: reduces growth (ATP signal) of yeast expressing P. falciparum Hsp90; hit rate 0.32% among 310,000; S. cerevisiae expressing PfHsp90, BacTiter-Glo ATP, 48 h; yeast lacking PDR1 and PDR3 efflux regulators; inhibition, % at 9.4 µM;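 active means every replicate shows inhibition above about 80%, whatever the replicate mean, limit read from the data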;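 further: 0% = DMSO neutral controls and 100% = 20 µM radicicol positive controls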
# T cruzi inh: blocks replication of Trypanosoma cruzi; T. cruzi beta-gal in NIH3T3, luminescence, 90 h; inhibition, % (no concentration beside the values); hit rate 1.4% among 300,000;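 active means mean inhibition across valid replicates above about 55%, limit read from the data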;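 further: signal also drops with host cell toxicity which is not excluded here; 0% = plate median of DMSO wells and 100% = zero luminescence signal; higher percent means less beta-gal luminescence so fewer parasites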
#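 compound dosing = single 50 nL compound addition per well in DMSO | material = NIH/3T3 host cells with β-galactosidase reporter T. cruzi | input = 5,000 host fibroblasts per well | timing = ≥90 h infection period, 3 h prior cell attachment | read-out basis = percent inhibition of parasite-derived β-gal signal | detection = GalScreen β-gal luminescence, detergent lysis, 60 min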
# N-glyco inh: blocks N-linked glycosylation in D54 reporter cells; reporter increase, % at 12.5 µM; hit rate 0.23% among 360,000; D54 ERlucT glycosylation luciferase reporter, 24 h; percent of 100 nM tunicamycin response;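 active means mean luciferase reporter signal, scaled so untreated is 0 and the glycosylation-blocking control 100, at or above a set limit in every replicate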;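 further: luciferase carries N-glycosylation sites so blocking glycosylation raises the light; 0% = median of neutral control wells and 100% = median of 100 nM tunicamycin wells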
# CaV13 ICDI inh: Disruptors of the CACNA1D IQ motif to Ca2+-dependent inactivation inhibitor domain association, primary screening, Förster resonance energy transfer in intact living …. HEK cells, CFP/YFP FRET ICDI-IQ, plate reader, 10 min; percent FRET-ratio fall versus neutral wells. inhibition, % at 12.3 µM. hit rate 0.098% among 340,000. AID 743397;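 active means mean replicate inhibition of at least 30% and at least 1% of replicates passing that level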;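 further: 0% = median of the neutral control wells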
# PvdQ inh: P. aeruginosa PvdQ acylase inhibition. purified PvdQ acylase, fluorescence plate reader. inhibition, % at 10 µM. hit rate 0.063% among 340,000; in the data active means inhibition above about 30%, passing the limit was not always enough;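 further: 0% = vehicle neutral wells and 100% = reference inhibitor wells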
# * = called active by the depositor; ? = inconclusive; . = no result given. Compounds with a hit are over-represented: about 3% of the library has one in this group of screens.
SMILES,HSF1 activator,PfHsp90 yeast 2,T cruzi inh,N-glyco inh,CaV13 ICDI inh,PvdQ inh
CC1(C(=O)NS(=O)(=O)C2CC2)CCCN(C(=O)c2cc3ccccc3s2)C1 (centres undefined),.,.,.,3,-6,.
c1ccc(Cn2c(-c3ccco3)nc3nc4ccccc4nc32)cc1,90*,-4,11,-3,-4,-14
O=C(O)CN1C(=O)/C(=C\c2cccc(OCc3ccccc3F)c2)SC1=S,58*,-18,2,3,-4,-7
O=C(NCc1ccccc1)[C@H]1CCCN1C(=O)[C@H]1CCCN1C(=O)c1ccc(Cl)cc1,.,.,.,.,-4,.
CCc1cc(C(=O)c2ccccc2OC)c(N)s1,-4,-3,23,1,.,15
C/C(NC(=O)c1ccccc1F)=C1\C(=O)C[C@@H]2[C@H]1C2(C)C,51*,-7,17,-2,.,0
CC1(C)CC(=O)/C(=C\c2cccc([N+](=O)[O-])c2)C(C)(C)N1,76*,-16,5,?,-18,-8
O=C(CNC(=O)c1cc(-c2ccccc2)nn1-c1ccccc1)Nc1ccccc1Br,.,.,.,2,-2,-9
CN(C)CCNC(=O)/C(=C/c1ccc(-c2cccc(Cl)c2)o1)NC(=O)c1ccccc1,66*,-7,21,-1,-6,-2
O=[N+]([O-])c1cccc(C=NNc2ccc3ccccc3n2)c1O,?,137*,.,-20,-3,-13
Cc1ccc(S(=O)(=O)N2C[C@H]3C(=O)C[C@@H]4C(=O)N(c5ccccc5)C(=O)[C@@H]4[C@@H]3C[C@H]2c2cccc(Cl)c2)cc1,.,.,.,3,-6,.
CN(CCC#N)C(=O)COC(=O)c1ccc(Cl)cc1O,-18,14,-10,1,-1,19
Cc1ccc2nc(NCc3ccccc3)[nH]c2c1,233*,64,-16,12,-5,-25
CC(C)NCC(O)COC1CCC(C(C)(C)C)CC1 (centres undefined),-10,3,57*,-1,-3,8
O=C(Nc1ncc(S(=O)(=O)c2ccc([N+](=O)[O-])cc2)s1)c1ccc2ccccc2c1,-1,9,55*,-3,-14,-9
Cc1cccc(C(=O)Nc2ccc(C(=O)/C=C/c3ccncc3)cc2)c1,92*,-13,25,-5,-6,4
Cn1nc([N+](=O)[O-])nc1Oc1ccccc1N,12,-24,63*,2,-8,4
CC(CC(=O)Nc1cccc(F)c1)S(=O)(=O)c1ccc2c(c1)NC(=O)CO2 (centres undefined),1,9,-13,-1,-3,-11
COCCN(Cc1ccc(C)cc1)C(=O)[C@H]1O[C@@H](n2cnc(C(N)=O)n2)[C@H](O)[C@@H]1O,.,.,.,.,-5,.
COC(=O)c1ccc(COc2ccccc2/C=C(\C#N)C(=O)Nc2ccc(C)cc2C)cc1,7,-2,19,10,-3,-12
COc1ccc(Br)cc1C(=O)Nc1ccccc1N1CCCC1,28,3,23,0,-4,-3
COc1ccc(N=c2oc3ccc(OC)cc3cc2-c2nc3ccccc3[nH]2)cc1,58*,6,7,0,-8,-7
CC(C)c1ccc(N(C(=O)CNC(=O)c2ccco2)C(C(=O)NC2CCCC2)c2ccncc2)cc1 (centres undefined),168*,24,48,0,-7,-1
O=C(Nc1c(-c2ccccc2)[nH][nH]c1=O)c1cccs1,.,.,.,.,-7,.
